Experimental data: ChEMBL document CHEMBL1123812, “Pyrroloisoquinoline antidepressants. 2. In-depth exploration of structure-activity relationships” (J Med Chem, 1987)
pKi: −log10 of the molar value. Each block holds one compound with its values, some of them ahead of it. Activity calls are given as the source filed them.

Columns and labels:
[1] = target: Serotonin 2 (5-HT2) receptor (Rattus norvegicus) (UniProt P30994+P08909+P14842); test: (§1) Binding affinity towards 5-hydroxytryptamine 2 receptor at 1.0 uM concentration; format: protein assay
Chain of Serotonin 2 (5-HT2) receptor (Rattus norvegicus) (P08909 whole entry, looked up): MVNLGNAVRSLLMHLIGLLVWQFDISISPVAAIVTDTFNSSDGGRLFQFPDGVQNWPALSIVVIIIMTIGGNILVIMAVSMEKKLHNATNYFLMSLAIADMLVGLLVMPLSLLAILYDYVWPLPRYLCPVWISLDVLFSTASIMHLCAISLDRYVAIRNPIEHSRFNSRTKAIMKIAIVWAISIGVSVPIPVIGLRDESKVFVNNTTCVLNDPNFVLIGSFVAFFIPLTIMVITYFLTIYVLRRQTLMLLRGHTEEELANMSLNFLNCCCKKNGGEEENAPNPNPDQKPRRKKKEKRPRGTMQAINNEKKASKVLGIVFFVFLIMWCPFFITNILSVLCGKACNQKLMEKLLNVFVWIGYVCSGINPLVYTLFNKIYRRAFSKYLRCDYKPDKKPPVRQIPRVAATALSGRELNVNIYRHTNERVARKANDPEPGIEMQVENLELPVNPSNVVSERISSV
Chain of Serotonin 2 (5-HT2) receptor (Rattus norvegicus) (P14842 whole entry, looked up): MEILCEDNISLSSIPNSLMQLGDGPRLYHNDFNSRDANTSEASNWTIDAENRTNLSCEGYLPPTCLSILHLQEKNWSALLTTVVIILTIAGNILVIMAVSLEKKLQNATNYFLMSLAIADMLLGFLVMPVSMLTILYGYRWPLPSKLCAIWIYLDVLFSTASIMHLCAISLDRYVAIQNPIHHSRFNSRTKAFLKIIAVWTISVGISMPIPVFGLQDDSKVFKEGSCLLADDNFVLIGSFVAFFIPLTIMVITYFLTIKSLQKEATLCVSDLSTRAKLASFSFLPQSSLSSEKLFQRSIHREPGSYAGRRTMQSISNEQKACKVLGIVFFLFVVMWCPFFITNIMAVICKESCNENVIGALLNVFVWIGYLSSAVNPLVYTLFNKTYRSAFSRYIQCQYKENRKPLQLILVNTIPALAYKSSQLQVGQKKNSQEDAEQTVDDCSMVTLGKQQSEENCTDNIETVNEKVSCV
Chain of Serotonin 2 (5-HT2) receptor (Rattus norvegicus) (P30994 whole entry, looked up): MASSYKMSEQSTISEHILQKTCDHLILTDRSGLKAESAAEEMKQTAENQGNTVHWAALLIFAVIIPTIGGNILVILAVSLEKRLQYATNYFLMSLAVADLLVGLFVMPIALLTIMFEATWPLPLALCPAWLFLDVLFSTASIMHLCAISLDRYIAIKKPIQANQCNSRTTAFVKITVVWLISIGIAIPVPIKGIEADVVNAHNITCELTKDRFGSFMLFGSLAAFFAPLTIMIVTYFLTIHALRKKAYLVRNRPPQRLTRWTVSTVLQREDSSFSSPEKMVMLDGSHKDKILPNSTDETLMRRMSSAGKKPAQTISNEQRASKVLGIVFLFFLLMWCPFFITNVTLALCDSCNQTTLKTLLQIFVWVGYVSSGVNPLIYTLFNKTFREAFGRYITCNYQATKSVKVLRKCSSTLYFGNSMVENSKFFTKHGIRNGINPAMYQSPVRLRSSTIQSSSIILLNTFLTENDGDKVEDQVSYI
Procedure, shortened: (§2)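 Rat brain crude synaptic membranes in 20 mM NaHEPES pH 7.5. Ligands: α1 cortex […] 0.4 nM, nonspecific with (-)-NE 100 μM, 30 min at 25 °C. […] D2 striatum [3H]spiperone 0.05 nM with (+)-butaclamol 1 μM, 45 min at 37 °C. S1 cortex [3H]5-HT 1 nM plus glutathione and MgCl2, with 5-HT 10 μM, 20 min at 37 °C. […] Samples filtered on GF/B and counted.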

[2] = target: Serotonin 1 (5-HT1) receptor (Rattus norvegicus) (UniProt P28564+P30940+P19327+P28565); test: Binding affinity towards serotonin S1 receptor at 1.0 uM; format: protein assay; procedure, shortened: as §2
Mus musculus [3] = organism: Mus musculus; test: Antagonism of tetrabenazine (TBZ)-induced depression measured in mice by motor activity; format: functional; conditions: Mus musculus; read-out: ED50
Procedure, shortened: (§3)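 Nonfasted male Swiss Webster mice, 18–24 g, ten per dose level and in saline controls. Test compound given ip 30 min before tetrabenazine 32 mg/kg ip; dose expressed as free base. Motor activity and ptosis scored. Control response ≤90% corrected by Abbott's formula.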

[4] = target: Sodium-dependent dopamine transporter (Rattus norvegicus) (UniProt P23977); test: Inhibition of tritiated dopamine (DA) uptake at 0.1 uM concentration; format: functional
Chain of Sodium-dependent dopamine transporter (Rattus norvegicus) (P23977 whole entry): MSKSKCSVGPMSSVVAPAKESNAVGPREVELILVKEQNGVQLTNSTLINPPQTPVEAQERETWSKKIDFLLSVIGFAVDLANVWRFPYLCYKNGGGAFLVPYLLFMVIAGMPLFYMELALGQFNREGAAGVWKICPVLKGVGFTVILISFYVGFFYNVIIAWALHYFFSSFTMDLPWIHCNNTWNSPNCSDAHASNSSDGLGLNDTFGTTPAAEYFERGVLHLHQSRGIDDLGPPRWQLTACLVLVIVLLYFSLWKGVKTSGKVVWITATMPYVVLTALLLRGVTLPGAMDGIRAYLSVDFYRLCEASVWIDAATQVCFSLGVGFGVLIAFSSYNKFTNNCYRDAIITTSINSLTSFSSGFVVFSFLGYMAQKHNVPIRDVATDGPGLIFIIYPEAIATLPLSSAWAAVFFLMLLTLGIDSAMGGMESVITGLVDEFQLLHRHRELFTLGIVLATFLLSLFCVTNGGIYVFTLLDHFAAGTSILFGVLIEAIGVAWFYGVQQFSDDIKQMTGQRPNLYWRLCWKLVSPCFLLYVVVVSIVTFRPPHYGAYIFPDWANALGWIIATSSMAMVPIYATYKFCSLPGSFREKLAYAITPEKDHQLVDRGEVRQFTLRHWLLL
Procedure, shortened: (§4)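 Male Wistar rat brain synaptosomes (P2 fraction): hypothalamus for NE, striatum for DA, cerebral cortex for 5-HT. Buffer is Tris- or HEPES-buffered salt medium with glucose, ascorbate and nialamide, pH 7.4 at 37 °C. Preincubated 10 min at 37 °C with compound. Uptake started with [3H]NE 100–300 nM, [3H]DA 50–300 nM or [3H]5-HT 100–200 nM, incubated 3 min (DA) or 6–10 min (NE, 5-HT). Blanks held on ice. Filtered, counted by scintillation.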

[5] = target: D(2) dopamine receptor (Rattus norvegicus) (UniProt P61169); test: Binding affinity towards dopamine receptor D2 at 1.0 uM concentration; procedure, shortened: as §2
Chain of D(2) dopamine receptor (Rattus norvegicus) (P61169 whole entry): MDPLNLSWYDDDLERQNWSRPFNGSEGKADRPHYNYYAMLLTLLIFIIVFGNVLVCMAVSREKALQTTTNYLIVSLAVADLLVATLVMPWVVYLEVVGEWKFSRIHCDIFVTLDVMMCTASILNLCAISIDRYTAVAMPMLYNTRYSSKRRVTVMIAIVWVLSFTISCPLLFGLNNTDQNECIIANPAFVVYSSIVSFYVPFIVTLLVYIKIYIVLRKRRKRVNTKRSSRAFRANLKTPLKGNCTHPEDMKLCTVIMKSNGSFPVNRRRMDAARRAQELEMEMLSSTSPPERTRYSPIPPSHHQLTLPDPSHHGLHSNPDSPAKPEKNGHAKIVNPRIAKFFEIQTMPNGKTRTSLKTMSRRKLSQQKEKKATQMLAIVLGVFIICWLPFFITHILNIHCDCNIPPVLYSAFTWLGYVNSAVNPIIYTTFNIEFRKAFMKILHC

[6] = target: Sodium-dependent serotonin transporter (Rattus norvegicus) (UniProt P31652); test: Inhibition of tritiated serotonin(5-HT) uptake at 0.1 uM concentration; format: functional; procedure, shortened: as §4
Chain of Sodium-dependent serotonin transporter (Rattus norvegicus) (P31652 whole entry): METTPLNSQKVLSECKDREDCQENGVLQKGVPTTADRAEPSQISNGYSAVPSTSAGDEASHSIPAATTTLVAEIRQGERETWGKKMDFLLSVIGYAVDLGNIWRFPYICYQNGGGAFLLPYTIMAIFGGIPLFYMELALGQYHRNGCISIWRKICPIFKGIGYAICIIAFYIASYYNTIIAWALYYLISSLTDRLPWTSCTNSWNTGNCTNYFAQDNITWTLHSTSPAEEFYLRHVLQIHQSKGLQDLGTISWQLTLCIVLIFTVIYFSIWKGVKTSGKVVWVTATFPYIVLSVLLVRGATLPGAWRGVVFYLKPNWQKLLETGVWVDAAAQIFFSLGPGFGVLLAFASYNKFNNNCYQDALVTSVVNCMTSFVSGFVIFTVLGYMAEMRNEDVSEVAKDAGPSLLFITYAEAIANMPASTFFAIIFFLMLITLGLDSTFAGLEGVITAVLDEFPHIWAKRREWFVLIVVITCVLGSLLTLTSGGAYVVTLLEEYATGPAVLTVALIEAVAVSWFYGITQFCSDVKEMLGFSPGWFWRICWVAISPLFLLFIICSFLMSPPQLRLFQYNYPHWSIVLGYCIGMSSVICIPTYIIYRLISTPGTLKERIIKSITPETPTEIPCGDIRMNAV

Rattus norvegicus [7] = organism: Rattus norvegicus; test: Ability to inhibit the uptake of tritiated norepinephrine (NE); format: functional; procedure, shortened: as §4
Mus musculus [8] = organism: Mus musculus; test: Antagonism of tetrabenazine (TBZ)-induced depression in mice measured for ptosis; format: functional; conditions: Mus musculus; read-out: ED50; procedure, shortened: as §3
Mus musculus [9] = organism: Mus musculus; test: Gross behavioral effects ascertained in mice; W indicates weak stimulant or depressant activity of little significance.; format: functional, organism-based
Procedure, shortened: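 Male Swiss Webster mice, 18–24 g, three per dose, given ip doses of 1, 3, 10, 30, 100 and 300 mg/kg. Observed for gross behavior and held for 4 days. Scored as weak (W), stimulant (S), depressant (D) or convulsant (C).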

Rattus norvegicus [10] = organism: Rattus norvegicus; test: Ability to inhibit the uptake of tritiated norepinephrine (NE) at 0.1 uM concentration; format: functional; procedure, shortened: as §4
Rattus norvegicus [11] = organism: Rattus norvegicus; test: Ability to inhibit the uptake of tritiated dopamine (DA) at 1 uM concentration; format: functional
Procedure, shortened: (§5)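 Rat synaptosomal uptake as above: striatal P2 for [3H]DA (50–300 nM, 3 min) and cortical P2 for [3H]5-HT (100–200 nM, 6 min). 37 °C after 10-min preincubation with compound. […] Blanks incubated in ice water. Filter-retained tritium counted by liquid scintillation.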

Rattus norvegicus [12] = organism: Rattus norvegicus; test: Ability to inhibit the uptake of tritiated serotonin(5-HT) at 1 uM concentration; format: functional; procedure, shortened: as §5
[13] = target: Sodium-dependent dopamine transporter (Rattus norvegicus, UniProt P23977); test: Inhibition of the uptake of tritiated dopamine (DA) in rat synaptosomes; format: subcellular, Brain
Chain of Sodium-dependent dopamine transporter (P23977 whole entry): as the sequence (P23977 whole entry) above

[14] = target: Serotonin 2 (5-HT2) receptor (Rattus norvegicus, UniProt P30994+P08909+P14842); test: as §1; format: protein assay
[15] = target: Norepinephrine transporter (Rattus norvegicus, UniProt Q9WTR4); test: Inhibition of uptake of tritiated norepinephrine (NE) in rat synaptosomes; format: subcellular, Brain
Chain of Norepinephrine transporter (Q9WTR4 whole entry): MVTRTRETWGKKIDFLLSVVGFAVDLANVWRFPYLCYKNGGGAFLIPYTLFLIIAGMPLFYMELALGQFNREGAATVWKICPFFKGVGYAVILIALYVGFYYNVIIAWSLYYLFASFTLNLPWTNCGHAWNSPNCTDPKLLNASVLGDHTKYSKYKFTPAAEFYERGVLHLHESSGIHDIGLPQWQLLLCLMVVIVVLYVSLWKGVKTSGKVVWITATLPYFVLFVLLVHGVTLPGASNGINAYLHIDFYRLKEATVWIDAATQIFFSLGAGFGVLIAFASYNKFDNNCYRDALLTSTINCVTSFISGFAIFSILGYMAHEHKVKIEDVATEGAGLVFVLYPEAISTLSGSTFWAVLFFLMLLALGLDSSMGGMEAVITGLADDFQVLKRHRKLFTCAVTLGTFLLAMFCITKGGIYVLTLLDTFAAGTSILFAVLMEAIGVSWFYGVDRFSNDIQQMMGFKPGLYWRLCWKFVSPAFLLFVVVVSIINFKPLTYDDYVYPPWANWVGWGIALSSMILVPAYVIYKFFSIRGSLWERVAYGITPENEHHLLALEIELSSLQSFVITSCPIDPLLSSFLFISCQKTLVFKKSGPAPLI

Rattus norvegicus [16] = organism: Rattus norvegicus; test: Ability to inhibit the uptake of tritiated dopamine (DA) 0.1 uM concentration; format: functional; procedure, shortened: as §4
[17] = target: Sodium-dependent serotonin transporter (Rattus norvegicus) (UniProt P31652); test: Ability to inhibit the uptake of [3H]- serotonin(5-HT) 0.1 uM concentration at rat brain synaptosomes; format: functional, subcellular; procedure, shortened: as §4
[18] = target: Norepinephrine transporter (Rattus norvegicus) (UniProt Q9WTR4); test: Ability to inhibit the uptake of [3H]norepinephrine (NE) 0.1 uM concentration at rat brain synaptosomes; format: functional, subcellular; procedure, shortened: as §4
Chain of Norepinephrine transporter (Rattus norvegicus) (Q9WTR4 as listed by the source): as the sequence (Q9WTR4 whole entry) above

Mus musculus [19] = organism: Mus musculus; test: Gross behavioral effects ascertained in mice; D indicates significant depressant properties.; format: functional, organism-based
Procedure, shortened: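 Male Swiss Webster albino mice, 18–24 g, three per dose, given ip 1, 3, 10, 30, 100 and 300 mg/kg. Gross behaviour observed and held 4 days. Estimated LD50 range from lethality count on day 4. Scored as weak stimulant/depressant, significant stimulant, significant depressant or overt convulsant.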

Rattus norvegicus [20] = test: Ability to inhibit the uptake of tritiated serotonin(5-HT) at 0.1 mg/kg concentration; format: functional
Mus musculus [21] = test: Ability to antagonise tetrabenazine (TBZ)-induced depression measured in mice for ptosis by 10 mg/kg i.p. dose; inactive (<10% antagonism) at 30 mgjkg is represented as I-30.; format: functional, organism-based; set-up: dose 10 mg/kg
Procedure, shortened: (§6)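 Swiss Webster male albino mice, nonfasted, 18–24 g, 10 per dose and in saline control. Compound given ip 30 min before TBZ 32 mg/kg ip. Motor activity and ptosis scored. Response corrected by Abbott's formula when control response was 90% or less. Doses expressed as free base.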

Mus musculus [22] = test: (§7) Ability to antagonise intraperitoneal dose; inactive (<10% antagonism) at 30 mgjkg is represented as I-30.; format: functional, organism-based; procedure, shortened: as §6
Rattus norvegicus [23] = organism: Rattus norvegicus; test: Ability to inhibit the uptake of tritiated serotonin(5-HT) %inhibition; format: functional
Procedure, shortened: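 Rat brain synaptosomes (male Wistar P2 fraction) from hypothalamus (NE), striatum (DA) or cerebral cortex (5-HT), in Tris or HEPES Krebs-type medium with nialamide, pH 7.4. Preincubation 10 min at 37 °C with compound. Then [3H]NE 100–300 nM, [3H]DA 50–300 nM or [3H]5-HT 100–200 nM added for 3 min (DA) or 6–10 min (NE, 5-HT). Blanks kept on ice. Filtration and scintillation counting. Percent inhibition at 0.100 μM when weak.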

Mus musculus [24] = test: as §7; format: functional, organism-based; procedure, shortened: as §3; remark: listed apart in the source
Mus musculus [25] = test: Ability to antagonise intraperitoneal dose; inactive (<10% antagonism) at 30 mg/kg is represented as I-30.; format: functional, organism-based; set-up: dose 30 mg/kg; procedure, shortened: as §3

Structure (SMILES): Br.Fc1ccc([C@@H]2CN3CCC[C@H]3c3cc(F)ccc32)cc1
inhibition [1]: 5%
inhibition [2]: -9%
ED50 (Mus musculus [3]): > 60 mg/kg
inhibition [4]: 38%
inhibition [5]: 48%
inhibition [6]: 21%
pKi (Rattus norvegicus [7]): ~7.00
ED50 (Mus musculus [8]): 1.6 mg/kg
behavior (Mus musculus [9]): Partial stimulant

Structure (SMILES): Clc1ccc([C@@H]2CN3CCC[C@H]3c3ccccc32)c(Cl)c1
Inhibition (Rattus norvegicus [10]): 31%
Inhibition (Rattus norvegicus [11]): 34%
Inhibition (Rattus norvegicus [12]): 52%

Structure (SMILES): c1ccc([C@@H]2CN3CCC[C@H]3c3ccsc32)cc1
behavior (Mus musculus [19]): Significant depressant
inhibition in vivo at 0.1 mg/kg (Rattus norvegicus [20]): 28%
ED50 (Mus musculus [21]): inactive
ED50 (Mus musculus [22]): inactive

Structure (SMILES): Br.c1csc([C@@H]2CN3CCC[C@H]3c3ccsc32)c1
Inhibition (Rattus norvegicus [23]): 2%
behavior (Mus musculus [19]): Significant depressant
ED50 (Mus musculus [24]): inactive
ED50 (Mus musculus [25]): inactive

More lines, main results first:

pKi [13]: 8.01
Ki [14]: 54 nM
pKi [15]: 7.38
Structure (SMILES): O=C(Nc1ccccc1)Nc1ccc([C@@H]2CN3CCC[C@H]3c3ccccc32)cc1
ED50 (Mus musculus [3]): > 60 mg/kg
ED50 (Mus musculus [8]): 10 mg/kg

pKi (Rattus norvegicus [16]): 6.00
inhibition [17]: 11%
inhibition [18]: 27%
Structure (SMILES): c1ccc([C@@H]2CN3CCCC[C@H]3c3ccccc32)cc1
behavior (Mus musculus [9]): Weak
